Assay results from ChEMBL document CHEMBL3739330, “Phenolic group on A-ring is key for dracoflavan B as a selective noncompetitive inhibitor of α-amylase” (Bioorg Med Chem, 2015).
Activity calls are given as the source filed them. The calls are words filed in the database; no cut-off is given here.

Legend:
[1] = target: T1, Pancreatic alpha-amylase (Sus scrofa, UniProt P00690); assay: Inhibition of porcine pancreatic alpha-amylase assessed as starch digestion up to 120 mins by turbidity assay
T1 sequence (P00690 whole entry): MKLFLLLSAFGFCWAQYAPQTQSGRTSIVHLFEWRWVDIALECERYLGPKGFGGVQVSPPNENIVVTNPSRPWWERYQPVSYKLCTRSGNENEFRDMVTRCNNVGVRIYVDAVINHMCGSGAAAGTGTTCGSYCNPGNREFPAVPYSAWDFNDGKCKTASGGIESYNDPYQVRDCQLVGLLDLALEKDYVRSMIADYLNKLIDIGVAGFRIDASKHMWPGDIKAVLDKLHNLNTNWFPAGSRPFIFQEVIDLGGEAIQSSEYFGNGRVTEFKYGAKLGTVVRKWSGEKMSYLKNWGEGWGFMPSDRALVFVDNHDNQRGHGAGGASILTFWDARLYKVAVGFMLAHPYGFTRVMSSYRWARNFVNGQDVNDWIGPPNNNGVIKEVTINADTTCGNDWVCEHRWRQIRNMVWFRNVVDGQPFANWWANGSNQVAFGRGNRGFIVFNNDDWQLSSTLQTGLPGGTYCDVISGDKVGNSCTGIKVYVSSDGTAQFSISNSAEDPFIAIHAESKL

[2] = target: T2, Pancreatic alpha-amylase (Sus scrofa) (UniProt P00690); assay: Inhibition of porcine pancreatic alpha-amylase assessed as starch digestion up to 370 uM up to 120 mins by turbidity assay
T2 sequence (whole entry): T1 sequence (P00690 whole entry)

[3] = target: Alpha-amylase (Bacillus subtilis (strain 168), UniProt P00691); assay: Inhibition of Bacillus subtilis alpha-amylase
[4] = test system: Aspergillus oryzae; assay: Inhibition of Aspergillus oryzae alpha-amylase
[5] = target: T1, Pancreatic alpha-amylase; assay: Non-competitive inhibition of porcine pancreatic alpha-amylase by Lineweaver-Burk plot analysis
Procedure, shortened: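 Corn starch substrate 0.25–1 mg/mL, inhibitor at 11, 18 and 22 µM. Inhibitor (dissolved in methanol, diluted in 0.1 M sodium phosphate pH 6.9) preincubated with starch at 37 °C for 15 min. Enzyme then added and reaction stopped at 5 min with DNSA reagent. Boiled 5 min and absorbance read at 540 nm. Initial velocity taken from reducing sugar released. Mode assigned by Michaelis–Menten and Lineweaver–Burk analysis, with a buffer-only control.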

[6] = organism: Rattus norvegicus; assay: Inhibition of rat intestine alpha-glucosidase assessed as starch digestion up to 370 uM up to 120 mins by turbidity assay
[7] = organism: Rattus norvegicus; assay: Inhibition of rat intestine alpha-glucosidase assessed as starch digestion by turbidity assay

Chain of Alpha-amylase (P00691 whole entry): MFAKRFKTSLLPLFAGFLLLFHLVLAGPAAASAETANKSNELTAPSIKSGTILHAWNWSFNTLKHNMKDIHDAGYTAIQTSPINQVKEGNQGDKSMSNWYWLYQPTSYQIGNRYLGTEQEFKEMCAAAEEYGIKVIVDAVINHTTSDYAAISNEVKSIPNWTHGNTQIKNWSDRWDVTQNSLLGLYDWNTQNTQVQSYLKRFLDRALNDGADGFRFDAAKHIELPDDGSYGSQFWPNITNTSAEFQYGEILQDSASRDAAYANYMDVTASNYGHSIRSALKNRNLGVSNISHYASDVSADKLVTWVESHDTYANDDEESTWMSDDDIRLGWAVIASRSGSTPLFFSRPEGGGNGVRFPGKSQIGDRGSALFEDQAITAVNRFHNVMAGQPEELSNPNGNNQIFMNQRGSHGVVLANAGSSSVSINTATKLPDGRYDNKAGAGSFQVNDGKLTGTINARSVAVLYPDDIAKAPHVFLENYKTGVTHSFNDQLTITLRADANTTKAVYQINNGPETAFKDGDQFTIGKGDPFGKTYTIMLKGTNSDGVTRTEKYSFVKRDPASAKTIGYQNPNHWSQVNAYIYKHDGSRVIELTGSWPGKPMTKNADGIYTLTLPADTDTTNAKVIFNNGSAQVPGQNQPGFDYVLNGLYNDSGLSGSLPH

SMILES	IC50 [1] [µM]	inhibition [2]	other results
COc1cc2c(c3c1CC[C@@H](c1ccccc1)O3)[C@H]1c3c(cc(OS(=O)(=O)O)c(C)c3OC)O[C@@](c3ccccc3)(O2)[C@@H]1O		inactive	
COc1cc2c(c3c1CC[C@@H](c1ccccc1)O3)[C@H]1c3c(cc(OC(=O)c4cc(O)c(O)c(O)c4)c(C)c3OC)O[C@@](c3ccccc3)(O2)[C@@H]1O	12		
COc1cc2c(c3c1CC[C@@H](c1ccccc1)O3)[C@H]1c3c(cc(OC(=O)c4cc(OC(C)=O)c(OC(C)=O)c(OC(C)=O)c4)c(C)c3OC)O[C@@](c3ccccc3)(O2)[C@@H]1O		inactive	
Oc1cc(O)c2c(c1)O[C@@]1(c3ccc(O)c(O)c3)Oc3cc(O)c4c(c3[C@@H]2[C@H]1O)O[C@H](c1ccc(O)c(O)c1)[C@H](O)C4		inactive	
COc1cc2c(c3c1CC[C@@H](c1ccccc1)O3)[C@H]1c3c(cc(OC(=O)c4ccccc4)c(C)c3OC)O[C@@](c3ccccc3)(O2)[C@@H]1O		inactive	
C[C@@H]1O[C@@H](O[C@@H]2[C@@H](O)[C@H](O)[C@H](O[C@H]3[C@H](O)[C@@H](O)C(O)O[C@@H]3CO)O[C@H]2CO)[C@@H](O)[C@H](O)[C@H]1N[C@H]1C=C(CO)[C@@H](O)[C@H](O)[C@H]1O (some centres undefined)			inhibition [7]: Active

More lines, main results first:

IC50 [1] [µM]	inhibition [2]	SMILES	other results
23		COc1cc2c(c3c1CC[C@@H](c1ccccc1)O3)[C@H]1c3c(cc(O)c(C)c3OC)O[C@@](c3ccccc3)(O2)[C@@H]1O	
27		COc1cc2c(c3c1CC[C@@H](c1ccccc1)O3)[C@@H]1c3c(cc(O)c(C)c3OC)O[C@](c3ccccc3)(O2)[C@H]1O	IC50 [3]: 42 µM; inhibition [4]: inactive; Ki [5]: 11.7 µM
	Active	COc1cc2c(c3c1CC[C@@H](c1ccccc1)O3)[C@H]1c3c(cc(O)c(C)c3OC)O[C@@](c3ccccc3)(O2)[C@@H]1O (mixture of isomers)	inhibition [6]: inactive
	inactive	COc1cc2c(c3c1CC[C@@H](c1ccccc1)O3)[C@H]1c3c(cc(OC(C)=O)c(C)c3OC)O[C@@](c3ccccc3)(O2)[C@@H]1O	
